Results as given in ChEMBL document CHEMBL1122956, “Artificial siderophores. 1. Synthesis and microbial iron transport capabilities” (1985).

Assays:
Escherichia coli [1] = test: Ability to support the growth of Escherichia coli strain BN3300 from […] was determined in growth response assay; assay type: functional
Outline: (§1)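 Disc growth-promotion assay on Escherichia coli K12 strains. Each strain was seeded in a soft nutrient agar overlay on nutrient agar plates. The overlay contained 0.1 mM deferriferrichrome A to make the plates iron deficient. Filter paper discs were each loaded with 10 μL of a 50–500 μM aqueous siderophore solution, with hydroxamate content checked by the ferric perchlorate reagent at 480 nm. Plates were incubated at 37 °C, and the diameter of the growth zone was scored at 12 and 24 h.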

Escherichia coli [2] = test: Ability to support the growth of Escherichia coli strain BNV3040 from 50 uM stock solution was determined in growth response assay; assay type: functional; outline: as §1
Escherichia coli [3] = test: Ability to support the growth of Escherichia coli strain RWB7 from 50 uM stock solution was determined in growth response assay; No growth around disc; assay type: functional, organism-based; outline: as §1
Escherichia coli [4] = test: Ability to support the growth of Escherichia coli strain RW 193 from 50 uM stock solution was determined in growth response assay; assay type: functional; outline: as §1
Escherichia coli [5] = test: Ability to support the growth of Escherichia coli strain BN3300 from 50 uM stock solution was determined in growth response assay; No growth around disc; assay type: functional, organism-based; outline: as §1
Escherichia coli [6] = test: Ability to support the growth of Escherichia coli strain RWV193 from 50 uM stock solution was determined in growth response assay; assay type: functional; outline: as §1
Escherichia coli [7] = test: Ability to support the growth of Escherichia coli strain AN193 from 50 uM stock solution was determined in growth response assay; assay type: functional; outline: as §1
Escherichia coli [8] = test: Ability to support the growth of Escherichia coli strain BN3300 from 130 uM stock solution was determined in growth response assay; No growth around disc; assay type: functional, organism-based; outline: as §1
Escherichia coli [9] = test: Ability to support the growth of Escherichia coli strain RW 193 from 130 uM stock solution was determined in growth response assay; No growth around disc; assay type: functional, organism-based; outline: as §1
Escherichia coli [10] = test: Ability to support the growth of Escherichia coli strain RWV193 from 130 uM stock solution was determined in growth response assay; No growth around disc; assay type: functional, organism-based; outline: as §1
Escherichia coli [11] = test: Ability to support the growth of Escherichia coli strain BNV3040 from 130 uM stock solution was determined in growth response assay; No growth around disc; assay type: functional, organism-based; outline: as §1
Escherichia coli [12] = test: Ability to support the growth of Escherichia coli strain RWB7 from 130 uM stock solution was determined in growth response assay; No growth around disc; assay type: functional, organism-based; outline: as §1
Escherichia coli [13] = test: Ability to support the growth of Escherichia coli strain AN193 from 130 uM stock solution was determined in growth response assay; No growth around disc; assay type: functional, organism-based; outline: as §1
Escherichia coli [14] = test: Ability to support the growth of Escherichia coli strain BN3300 from uM stock solution was determined in growth response assay; No growth around disc; assay type: functional, organism-based; outline: as §1
Escherichia coli [15] = test: Ability to support the growth of Escherichia coli strain RWB7 from 380 uM stock solution was determined in growth response assay; No growth around disc; assay type: functional, organism-based; outline: as §1
Escherichia coli [16] = test: Ability to support the growth of Escherichia coli strain RWV193 from 380 uM stock solution was determined in growth response assay; No growth around disc; assay type: functional, organism-based; outline: as §1
Escherichia coli [17] = test: Ability to support the growth of Escherichia coli strain AN193 from 380 uM stock solution was determined in growth response assay; No growth around disc; assay type: functional, organism-based; outline: as §1
Escherichia coli [18] = test: Ability to support the growth of Escherichia coli strain BNV3040 from 380 uM stock solution was determined in growth response assay; No growth around disc; assay type: functional, organism-based; outline: as §1
Escherichia coli [19] = test: Ability to support the growth of Escherichia coli strain RW 193 from 380 uM stock solution was determined in growth response assay; No growth around disc; assay type: functional, organism-based; outline: as §1
Escherichia coli [20] = test: Ability to support the growth of Escherichia coli strain RWB7 from 100 uM stock solution was determined in growth response assay; No growth around disc; assay type: functional, organism-based; outline: as §1
Escherichia coli [21] = test: Ability to support the growth of Escherichia coli strain AN193 from 100 uM stock solution was determined in growth response assay; No growth around disc; assay type: functional, organism-based; outline: as §1
Escherichia coli [22] = test: Ability to support the growth of Escherichia coli strain RWV193 from 100 uM stock solution was determined in growth response assay; assay type: functional; outline: as §1
Escherichia coli [23] = test: Ability to support the growth of Escherichia coli strain BN3300 from 100 uM stock solution was determined in growth response assay; No growth around disc; assay type: functional, organism-based; outline: as §1
Escherichia coli [24] = test: Ability to support the growth of Escherichia coli strain BNV3040 from 134 uM stock solution was determined in growth response assay; assay type: functional; outline: as §1
Escherichia coli [25] = test: Ability to support the growth of Escherichia coli strain BN3300 from 134 uM stock solution was determined in growth response assay; No growth around disc; assay type: functional, organism-based; outline: as §1
Escherichia coli [26] = test: Ability to support the growth of Escherichia coli strain RWB7 from 134 uM stock solution was determined in growth response assay; No growth around disc; assay type: functional, organism-based; outline: as §1
Escherichia coli [27] = test: Ability to support the growth of Escherichia coli strain AN193 from 134 uM stock solution was determined in growth response assay; No growth around disc; assay type: functional, organism-based; outline: as §1
Escherichia coli [28] = test: Ability to support the growth of Escherichia coli strain RW 193 from 134 uM stock solution was determined in growth response assay; assay type: functional; outline: as §1
Escherichia coli [29] = test: Ability to support the growth of Escherichia coli strain AN193 from 50 uM stock solution was determined in growth response assay; No growth around disc; assay type: functional, organism-based; outline: as §1
Escherichia coli [30] = test: Ability to support the growth of Escherichia coli strain AN193 from 50&500 uM stock solution was determined in growth response assay; No growth around disc; assay type: functional, organism-based; outline: as §1
Escherichia coli [31] = test: Ability to support the growth of Escherichia coli strain RW 193 from 50&500 uM stock solution was determined in growth response assay; assay type: functional; outline: as §1
Escherichia coli [32] = test: Ability to support the growth of Escherichia coli strain RWB7 from 50&500 uM stock solution was determined in growth response assay; No growth around disc; assay type: functional, organism-based; outline: as §1
Escherichia coli [33] = test: Ability to support the growth of Escherichia coli strain BN3300 from 50&500 uM stock solution was determined in growth response assay; No growth around disc; assay type: functional, organism-based; outline: as §1
Escherichia coli [34] = test: Ability to support the growth of Escherichia coli strain BNV3040 from 50&500 uM stock solution was determined in growth response assay; assay type: functional; outline: as §1
Escherichia coli [35] = test: Ability to support the growth of Escherichia coli strain BN3300 from 200 uM stock solution was determined in growth response assay; No growth around disc; assay type: functional, organism-based; outline: as §1
Escherichia coli [36] = test: Ability to support the growth of Escherichia coli strain RWB7 from 200 uM stock solution was determined in growth response assay; No growth around disc; assay type: functional, organism-based; outline: as §1
Escherichia coli [37] = test: Ability to support the growth of Escherichia coli strain BNV3040 from 200 uM stock solution was determined in growth response assay; assay type: functional; outline: as §1
Escherichia coli [38] = test: Ability to support the growth of Escherichia coli strain RWV193 from 200 uM stock solution was determined in growth response assay; assay type: functional; outline: as §1

O=C(N[C@H]1COC(=O)[C@@H](NC(=O)c2cccc(O)c2O)COC(=O)[C@@H](NC(=O)c2cccc(O)c2O)COC1=O)c1cccc(O)c1O [ENTEROBACTIN]
growth zone diameter (Escherichia coli [1]): 25 mm

CC(=O)N(O)CCCCCNC(=O)CC(O)(CC(=O)NCCCCCN(O)C(C)=O)C(=O)O [ARTHROBACTIN]
growth zone diameter (Escherichia coli [2]): < 10 mm
Inhibitory diameter (Escherichia coli [3]): Not toxic
Inhibitory diameter (Escherichia coli [4]): < 10 mm
Inhibitory diameter (Escherichia coli [5]): Not toxic
growth zone diameter (Escherichia coli [6]): < 10 mm
growth zone diameter (Escherichia coli [7]): < 10 mm

CC(=O)N(O)CCCCCNC(=O)c1cc(C(=O)NCCCCCN(O)C(C)=O)cc(C(=O)NCCCCCN(O)C(C)=O)c1
Inhibitory diameter (Escherichia coli [8]): Not toxic
Inhibitory diameter (Escherichia coli [9]): Not toxic
Inhibitory diameter (Escherichia coli [10]): Not toxic
Inhibitory diameter (Escherichia coli [11]): Not toxic
Inhibitory diameter (Escherichia coli [12]): Not toxic
Inhibitory diameter (Escherichia coli [13]): Not toxic

CC(=O)N(O)CCCC1NC(=O)C(CCCN(O)C(C)=O)NC1=O (centres undefined)
growth zone diameter (Escherichia coli [2]): 25 mm
Inhibitory diameter (Escherichia coli [3]): Not toxic
Inhibitory diameter (Escherichia coli [4]): 25 mm
Inhibitory diameter (Escherichia coli [5]): Not toxic
growth zone diameter (Escherichia coli [6]): 25 mm
growth zone diameter (Escherichia coli [7]): 25 mm

CC(=O)N(O)CCCNC(=O)c1cc(C(=O)NCCCN(O)C(C)=O)cc(C(=O)NCCCN(O)C(C)=O)c1
Inhibitory diameter (Escherichia coli [14]): Not toxic
Inhibitory diameter (Escherichia coli [15]): Not toxic
Inhibitory diameter (Escherichia coli [16]): Not toxic
Inhibitory diameter (Escherichia coli [17]): Not toxic
Inhibitory diameter (Escherichia coli [18]): Not toxic
Inhibitory diameter (Escherichia coli [19]): Not toxic

CC(=O)N(O)CCCNC(=O)c1cccc(C(=O)NCCCN(O)C(C)=O)n1
Inhibitory diameter (Escherichia coli [20]): Not toxic
Inhibitory diameter (Escherichia coli [21]): Not toxic
Inhibitory diameter (Escherichia coli [22]): 25 mm
Inhibitory diameter (Escherichia coli [23]): Not toxic

CC(=O)N(O)CCCNC(=O)CN(CC(=O)NCCCN(O)C(C)=O)CC(=O)NCCCN(O)C(C)=O
Inhibitory diameter (Escherichia coli [24]): 25 mm
Inhibitory diameter (Escherichia coli [25]): Not toxic
Inhibitory diameter (Escherichia coli [26]): Not toxic
Inhibitory diameter (Escherichia coli [27]): Not toxic
growth zone diameter (Escherichia coli [28]): 25 mm

CC(=O)N(O)CCCNC(=O)CC(CC(=O)NCCCN(O)C(C)=O)C(=O)NCCCN(O)C(C)=O
Inhibitory diameter (Escherichia coli [20]): Not toxic
Inhibitory diameter (Escherichia coli [21]): Not toxic
Inhibitory diameter (Escherichia coli [22]): 25 mm
Inhibitory diameter (Escherichia coli [23]): Not toxic

FERRICHROME
Inhibitory diameter (Escherichia coli [3]): Not toxic
Inhibitory diameter (Escherichia coli [29]): Not toxic
Inhibitory diameter (Escherichia coli [5]): Not toxic

CN(O)C(=O)CCCCCNC(=O)CC(CC(=O)NCCCCCC(=O)N(C)O)C(=O)NCCCCCC(=O)N(C)O
Inhibitory diameter (Escherichia coli [30]): Not toxic
growth zone diameter (Escherichia coli [31]): 25 mm
Inhibitory diameter (Escherichia coli [32]): Not toxic
Inhibitory diameter (Escherichia coli [33]): Not toxic
Inhibitory diameter (Escherichia coli [34]): 25 mm

CC(=O)N(O)CCCNC(=O)CC(O)(CC(=O)NCCCN(O)C(C)=O)C(=O)O [SCHIZOKINEN]
Inhibitory diameter (Escherichia coli [35]): Not toxic
Inhibitory diameter (Escherichia coli [36]): Not toxic
growth zone diameter (Escherichia coli [37]): 25 mm
growth zone diameter (Escherichia coli [38]): 25 mm

CC(=O)N(O)CCCCCNC(=O)c1cccc(C(=O)NCCCCCN(O)C(C)=O)n1
Inhibitory diameter (Escherichia coli [20]): Not toxic
Inhibitory diameter (Escherichia coli [21]): Not toxic
Inhibitory diameter (Escherichia coli [22]): 25 mm
Inhibitory diameter (Escherichia coli [23]): Not toxic
